{"source": "paper PMC8915191", "about": "(Clinical cancer research : an official journal of the …, 2019)", "key": {"mTOR": {"tested_on": "mTOR", "conditions": "cited from earlier work"}, "[1]": {"tested_on": "peripheral blood mononuclear cells", "assay": "Autophagic vesicles in serial PBMC by quantitative electron microscopy", "format": "in vivo, human", "conditions": "after one week of everolimus alone; 11 patients", "in_short": "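Cancer patients took everolimus 10 mg alone for one week, then HCQ 400 or 600 mg twice daily was added. Serial PBMC were collected before treatment, after one cycle and after two cycles (one week of everolimus alone; one month combined) in a limited number of patients (3 at 400 mg, 8 at 600 mg). PBMC were fixed for quantitative EM of autophagic vesicles.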"}, "[2]": {"tested_on": "advanced clear cell renal carcinoma (ccRCC)", "conditions": "cited from earlier work"}, "[3]": {"tested_on": "patients with advanced RCC", "conditions": "human, in vivo, po, 5 weeks"}, "[4]": {"assay": "HCQ population pharmacokinetics, whole blood concentrations by HPLC-MS/MS", "format": "in vivo, human", "in_short": "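HCQ 400 or 600 mg twice daily was given with everolimus, with a draw at each visit plus intensive sampling in a few patients (pre-dose, 15 min, 30 min, 1, 2, 3, 4, 6 h). Heparinized whole blood was stored at −70 °C and spiked with d4-HCQ internal standard. It was acetonitrile/methanol-precipitated and run on LC-MS/MS (positive ESI, MRM 337.275→248.152) in duplicate. The curve was 1–7500 ng/mL (LLOQ 1.0 ng/mL). A 2-compartment first-order-absorption model was fitted.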"}, "[5]": {"conditions": "no reference given; cited from earlier work"}, "[6]": {"conditions": "2-compartment population PK model, 27 patients, oral HCQ"}, "[7]": {"conditions": "1000 bootstrap runs, population PK model"}}, "note": "Several values for one entry are separate records, joined by “and”; a condition that tells them apart may be missing. Equal values may be shown once."}
{"smiles": "CO[C@H]1C[C@@H]2CC[C@@H](C)[C@@](O)(O2)C(=O)C(=O)N2CCCC[C@H]2C(=O)O[C@H]([C@H](C)C[C@@H]2CC[C@@H](OC(=O)C(C)(CO)CO)[C@H](OC)C2)CC(=O)[C@H](C)/C=C(\\C)[C@@H](O)[C@@H](OC)C(=O)[C@H](C)C[C@H](C)/C=C/C=C/C=C/1C", "note": "[temsirolimus]", "values": [{"measurement": "mTOR inhibition in PBMC", "setting": "mTOR", "result": "sustained mTOR inhibition"}]}
{"smiles": "CO[C@H]1C[C@@H]2CC[C@@H](C)[C@@](O)(O2)C(=O)C(=O)N2CCCC[C@H]2C(=O)O[C@H]([C@H](C)C[C@@H]2CC[C@@H](OCCO)[C@H](OC)C2)CC(=O)[C@H](C)/C=C(\\C)[C@@H](O)[C@@H](OC)C(=O)[C@H](C)C[C@H](C)/C=C/C=C/C=C/1C", "note": "[everolimus, Everolimus]", "values": [{"measurement": "Drug-induced change in autophagic vesicles in PBMC", "setting": "[1]", "result": "no significant drug-induced changes"}, {"measurement": "Hazard ratio for PFS, everolimus versus placebo", "setting": "[2]; 95% CI 0.22–0.40, p<0·0001", "result": 0.30}, {"measurement": "Median PFS, everolimus alone, CHECKMATE 025", "setting": "[2]", "result": 4.6, "unit": "months"}, {"measurement": "Median PFS, everolimus alone, METEOR", "setting": "[2]", "result": 3.8, "unit": "months"}, {"measurement": "Response rate, everolimus single agent", "setting": "[2]", "result": 1, "unit": "%"}, {"measurement": "Median PFS, everolimus alone, RECORD-1", "setting": "[2]; everolimus 10 mg daily after TKI progression", "result": "4.01 months and 4 months"}]}
{"smiles": "CCN(CCO)CCCC(C)Nc1ccnc2cc(Cl)ccc12", "note": "(stereo not drawn) [HCQ, Hydroxychloroquine]", "values": [{"measurement": "Recommended phase II dose (RP2D) of HCQ", "setting": "[3]", "result": 600, "unit": "mg"}, {"measurement": "Cl/F, apparent oral clearance, Model estimate", "setting": "[4]; [6]", "result": 7.98, "unit": "L/h"}, {"measurement": "Q, intercompartmental clearance, Model estimate", "setting": "[4]; [6]", "result": 14.98, "unit": "L/h"}, {"measurement": "V2/F, apparent peripheral volume of distribution, Model estimate", "setting": "[4]; [6]", "result": 3604.83, "unit": "L"}, {"measurement": "Ka, absorption rate constant, Model estimate", "setting": "[4]; 2-compartment population PK model, 163 blood samples from 27 patients, oral HCQ", "result": 0.93, "unit": "h"}, {"measurement": "Cl/F, apparent oral clearance, Bootstrap Estimate", "setting": "[4]; [7]", "result": 8.00, "unit": "L/h"}, {"measurement": "Ka, absorption rate constant, Bootstrap Estimate", "setting": "[4]; [7]", "result": 1.00, "unit": "h"}, {"measurement": "Q, intercompartmental clearance, Bootstrap Estimate", "setting": "[4]; [7]", "result": 15.02, "unit": "L/h"}, {"measurement": "V2/F, apparent peripheral volume of distribution, Bootstrap Estimate", "setting": "[4]; [7]", "result": 3598.91, "unit": "L"}, {"measurement": "Vd/F", "setting": "[4]; human, whole blood, po", "result": 600, "unit": "L"}, {"measurement": "Plasma protein binding", "setting": "[5]", "result": "not extensively bound to plasma proteins"}]}
